According to ChEMBL document CHEMBL2417519, “Structure-activity relationships for ketamine esters as short-acting anaesthetics” (Bioorg Med Chem, 2013):

Experiments:
Format in all cases: functional
[1] = test system: Rattus norvegicus; experiment: Anesthetic effect in iv dosed Sprague-Dawley rat assessed as time required to walk
Outline: (§1)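 Adult female Sprague-Dawley rats (~350–450 g), restrained, tail marginal vein cannulated; drug at 10 mg/ml given by continuous iv infusion, initially 20 mg/kg/min until pedal withdrawal reflex score PWR = 1, then 6.7 mg/kg/min titrated up-and-down to keep dorsal recumbency and PWR = 1 to 10 min before cessation. Three rats per study, each its own ketamine control; randomised order, ≥1 h recovery between experiments.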

[2] = test system: Rattus norvegicus; experiment: Anesthetic effect in iv dosed Sprague-Dawley rat assessed as duration of recovery of righting reflex; outline: as §1
[3] = test system: Rattus norvegicus; experiment: Analgesic effect in iv dosed Sprague-Dawley rat assessed as dose required to cause pedal withdrawal reflex; outline: as §1
[4] = test system: Rattus norvegicus; experiment: Analgesic effect in iv dosed Sprague-Dawley rat assessed as time required to cause pedal withdrawal reflex; outline: as §1
[5] = test system: Rattus norvegicus; experiment: Anesthetic effect in iv dosed Sprague-Dawley rat assessed as dose required to cause loss of righting reflex; outline: as §1
[6] = test system: Rattus norvegicus; experiment: Anesthetic effect in iv dosed Sprague-Dawley rat assessed as duration of loss of righting reflex; outline: as §1

CN(C)C1(c2ccccc2Cl)CCCCC1=O.Cl (racemic)
Time [1]: 1740 s
Time [2]: 1500 s
Activity [3]: 43 mg/kg
Time [4]: 130 s
Activity [5]: 43 mg/kg
Time [6]: 125 s

CCOC(=O)CCN[C@]1(c2ccccc2Cl)CCCCC1=O.Cl
Time [1]: 80 s
Time [2]: 62 s
Activity [3]: 62 mg/kg
Time [4]: 185 s
Activity [5]: 59 mg/kg
Time [6]: 171 s

Cl.O=C1CCCC[C@]1(NCCCO)c1ccccc1Cl
Time [1]: 588 s
Time [2]: 341 s
Activity [3]: 34 mg/kg
Time [4]: 102 s
Activity [5]: 21 mg/kg
Time [6]: 59 s

CC(=O)OCCCN[C@]1(c2ccccc2Cl)CCCCC1=O.Cl
Activity [3]: 34 mg/kg
Activity [5]: 26 mg/kg
Time [6]: 81 s

CC(C)OC(=O)CCN[C@]1(c2ccccc2Cl)CCCCC1=O.Cl
Time [2]: 15 s
Activity [3]: 84 mg/kg
Activity [5]: 74 mg/kg

CC(C)OC(=O)CCN[C@@]1(c2ccccc2Cl)CCCCC1=O.Cl
Time [1]: 900 s
Time [2]: 0 s
Activity [3]: 82 mg/kg
Time [4]: 190 s
Activity [5]: 71 mg/kg
Time [6]: 170 s

CCOC(=O)CCCCNC1(c2ccccc2Cl)CCCCC1=O.Cl (racemic)
Time [1]: 112 s
Activity [3]: 57 mg/kg
Activity [5]: 34 mg/kg
Time [6]: 97 s

CC(C)OC(=O)CCCNC1(c2ccccc2Cl)CCCCC1=O.Cl (racemic)
Time [1]: 110 s
Time [2]: 37 s
Activity [3]: 66 mg/kg
Activity [5]: 42 mg/kg

CN(C)[C@]1(c2ccccc2Cl)CCCCC1=O.Cl
Time [1]: 1215 s
Time [2]: 880 s
Activity [3]: 35 mg/kg
Time [4]: 103 s
Activity [5]: 32 mg/kg
Time [6]: 94 s

CCOC(=O)CCCN(C)C1(c2ccccc2Cl)CCCCC1=O.Cl (racemic)
Time [1]: 0 s
Time [2]: 0 s
Time [4]: 600 s
Time [6]: 600 s

CCCOC(=O)CCCCNC1(c2ccccc2Cl)CCCCC1=O.Cl (racemic)
Time [1]: 90 s
Time [2]: 45 s
Activity [3]: 83 mg/kg
Time [4]: 277 s
Activity [5]: 82 mg/kg
Time [6]: 271 s

COC(=O)CCCCN(C)C1(c2ccccc2Cl)CCCCC1=O (racemic)
Time [2]: 0 s
Time [6]: 420 s

CCCOC(=O)CCCNC1(c2ccccc2Cl)CCCCC1=O.Cl (racemic)
Time [1]: 65 s
Time [2]: 10 s
Activity [3]: 209 mg/kg
Time [4]: 558 s
Activity [5]: 137 mg/kg
Time [6]: 329 s

CC(C)OC(=O)CCCCNC1(c2ccccc2Cl)CCCCC1=O.Cl (racemic)
Time [1]: 320 s
Time [2]: 180 s
Activity [3]: 38 mg/kg
Activity [5]: 38 mg/kg

CCOC(=O)CCCNC1(c2ccccc2Cl)CCCCC1=O.Cl (racemic)
Time [1]: 170 s
Time [2]: 95 s
Activity [3]: 44 mg/kg
Activity [5]: 24 mg/kg
Time [6]: 70 s

CCOC(=O)CCN(C)C1(c2ccccc2Cl)CCCCC1=O (racemic)
Time [1]: 0 s
Time [2]: 0 s
Activity [3]: 99 mg/kg
Time [4]: 290 s
Activity [5]: 95 mg/kg
Time [6]: 280 s

CNC1(c2ccccc2Cl)CCCCC1=O (racemic) [KETAMINE]
Time [1]: 900 s
Time [2]: 480 s
Activity [3]: 21 mg/kg
Time [4]: 60 s
Activity [5]: 17 mg/kg
Time [6]: 51 s

CCCOC(=O)CCNC1(c2ccccc2Cl)CCCCC1=O.Cl (racemic)
Time [1]: 0 s
Time [2]: 0 s
Activity [3]: 136 mg/kg
Time [4]: 420 s
Activity [5]: 131 mg/kg
Time [6]: 404 s

CC(C)OC(=O)CCNC1(c2ccccc2Cl)CCCCC1=O.Cl (racemic)
Time [2]: 83 s
Activity [3]: 37 mg/kg
Activity [5]: 33 mg/kg

CCOC(=O)CCNC1(c2ccccc2Cl)CCCCC1=O.Cl (racemic)
Activity [3]: 55 mg/kg
Activity [5]: 48 mg/kg
